Several values for one entry are separate records, joined by “and”; a condition that tells them apart may be missing. Equal values may be shown once.
Assays:
[1] = target: T1, Solute carrier family 15 member 2 (Rattus norvegicus, UniProt Q63424); assay: TP_TRANSPORTER: inhibition of Gly-Sar uptake (pH6.0) in SKPT cells; assay type: functional, cell-based
T1 sequence (Q63424 whole entry): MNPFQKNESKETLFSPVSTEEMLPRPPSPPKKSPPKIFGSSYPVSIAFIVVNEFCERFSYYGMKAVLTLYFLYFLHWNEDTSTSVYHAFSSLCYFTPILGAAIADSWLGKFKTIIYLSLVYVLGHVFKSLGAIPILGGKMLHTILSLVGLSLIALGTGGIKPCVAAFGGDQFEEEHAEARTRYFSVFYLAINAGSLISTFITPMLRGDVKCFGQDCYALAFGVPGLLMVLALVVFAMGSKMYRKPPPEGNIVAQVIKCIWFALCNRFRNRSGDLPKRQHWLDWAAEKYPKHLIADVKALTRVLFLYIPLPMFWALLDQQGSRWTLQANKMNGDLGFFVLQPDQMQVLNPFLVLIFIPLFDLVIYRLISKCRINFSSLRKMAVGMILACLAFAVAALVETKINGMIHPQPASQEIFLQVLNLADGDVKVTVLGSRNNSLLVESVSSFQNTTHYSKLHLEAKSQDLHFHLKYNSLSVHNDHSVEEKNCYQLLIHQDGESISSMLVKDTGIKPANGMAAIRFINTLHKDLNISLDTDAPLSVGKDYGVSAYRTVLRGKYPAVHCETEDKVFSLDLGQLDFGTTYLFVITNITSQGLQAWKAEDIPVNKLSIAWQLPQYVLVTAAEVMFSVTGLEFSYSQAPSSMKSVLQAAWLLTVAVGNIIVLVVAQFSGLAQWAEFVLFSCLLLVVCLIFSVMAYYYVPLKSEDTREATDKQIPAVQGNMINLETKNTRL
How it was run: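 Rat SKPT renal proximal tubule cells were seeded and used 4 days later. Cells were given ice-cold washes, lysed and counted by scintillation, with protein by Bradford. Non-saturable uptake was taken with 10 mM Gly-Sar.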

[2] = target: T2, Solute carrier family 15 member 1 (Homo sapiens, UniProt P46059); assay: TP_TRANSPORTER: inhibition of Gly-Sar uptake (pH6.0) in Caco-2 cells; assay type: functional, cell-based
T2 sequence (P46059 whole entry): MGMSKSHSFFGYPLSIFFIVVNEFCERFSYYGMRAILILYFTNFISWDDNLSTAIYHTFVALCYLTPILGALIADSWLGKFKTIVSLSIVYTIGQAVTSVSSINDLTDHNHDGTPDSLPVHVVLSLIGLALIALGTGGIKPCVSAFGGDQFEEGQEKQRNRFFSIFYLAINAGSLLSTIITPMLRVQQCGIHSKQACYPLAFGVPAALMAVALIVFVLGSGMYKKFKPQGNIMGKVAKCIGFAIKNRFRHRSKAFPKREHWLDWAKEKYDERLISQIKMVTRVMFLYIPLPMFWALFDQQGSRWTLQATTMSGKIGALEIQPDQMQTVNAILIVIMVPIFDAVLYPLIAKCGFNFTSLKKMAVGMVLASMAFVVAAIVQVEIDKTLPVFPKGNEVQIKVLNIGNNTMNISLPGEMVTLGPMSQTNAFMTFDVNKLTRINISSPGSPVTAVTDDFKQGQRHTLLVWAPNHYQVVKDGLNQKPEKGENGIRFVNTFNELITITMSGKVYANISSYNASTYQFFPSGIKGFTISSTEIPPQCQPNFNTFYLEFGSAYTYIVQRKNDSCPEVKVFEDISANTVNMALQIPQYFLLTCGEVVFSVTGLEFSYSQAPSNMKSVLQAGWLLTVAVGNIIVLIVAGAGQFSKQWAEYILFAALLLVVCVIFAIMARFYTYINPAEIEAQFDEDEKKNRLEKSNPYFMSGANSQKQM

| SMILES | Ki [1] | Ki [2] |
| --- | --- | --- |
| CO/N=C(\C(=O)N[C@@H]1C(=O)N2C(C(=O)[O-])=C(C[N+]3(C)CCCC3)CS[C@H]12)c1csc(N)n1 | 11.4 mM | > 30 mM |
| CC1=C(C(=O)O)N2C(=O)[C@@H](NC(=O)[C@H](N)c3ccc(O)cc3)[C@H]2SC1 [CEFADROXIL] |  | 7.2 mM |
| CC1=C(C(=O)O)N2C(=O)[C@@H](NC(=O)[C@H](N)C3=CCC=CC3)[C@H]2SC1 [CEPHRADINE] | 0.065 mM | 9.8 mM |
| CC1(C)S[C@@H]2[C@H](NC(=O)Cc3ccccc3)C(=O)N2[C@H]1C(=O)O [PENICILLIN G] |  | > 30 mM |
| CC(=O)OCC1=C(C(=O)O)N2C(=O)[C@@H](NC(=O)CSc3ccncc3)[C@H]2SC1 [CEPHAPIRIN] | > 10 mM | > 10 mM |
| CC1(C)S[C@@H]2[C@H](NC(=O)[C@H](N)c3ccc(O)cc3)C(=O)N2[C@H]1C(=O)O [AMOXICILLIN] | 0.43 mM | > 10 mM |
| N[C@@H](C(=O)N[C@@H]1C(=O)N2C(C(=O)O)=C(Cl)CS[C@H]12)c1ccccc1 [CEFACLOR ANHYDROUS] |  | > 10 mM |
| CO/N=C(\C(=O)N[C@@H]1C(=O)N2C(C(=O)O)=C(CSc3nc(C)c(CC(=O)O)s3)CS[C@H]12)c1csc(N)n1 [CEFODIZIME] | 9 mM | 22 mM |
| CO/N=C(\C(=O)N[C@@H]1C(=O)N2C(C(=O)O)=C(CSc3nc(=O)c(=O)[nH]n3C)CS[C@H]12)c1csc(N)n1 [CEFTRIAXONE] | > 20 mM | > 30 mM |
| CC1(C)S[C@@H]2[C@H](N)C(=O)N2[C@H]1C(=O)O | 19 mM | > 30 mM |
| CO/N=C(\C(=O)N[C@@H]1C(=O)N2C(C(=O)O)=C(COC(N)=O)CS[C@H]12)c1ccco1 [CEFUROXIME] | > 0.003 mM and 12.6 mM | > 5 mM and 26 mM |
| CO[C@@]1(NC(=O)C(C(=O)O)c2ccc(O)cc2)C(=O)N2C(C(=O)O)=C(CSc3nnnn3C)CO[C@@H]21 (some centres undefined) [MOXALACTAM] | 0.087 mM | 12.3 mM |
| CC(=O)OCC1=C(C(=O)O)N2C(=O)[C@@H](NC(=O)Cc3cccs3)[C@H]2SC1 [CEPHALOTHIN] | 8.3 mM | > 10 mM |
| C=CC1=C(C(=O)O)N2C(=O)[C@@H](NC(=O)/C(=N\OCC(=O)O)c3csc(N)n3)[C@H]2SC1 [CEFIXIME] | 2.6 mM | 12 mM |
| Cn1nnnc1SCC1=C(C(=O)O)N2C(=O)[C@@H](NC(=O)[C@H](O)c3ccccc3)[C@H]2SC1 [CEFAMANDOLE] | 2.8 mM | 8.1 mM |
| Cc1onc(-c2c(Cl)cccc2Cl)c1C(=O)N[C@@H]1C(=O)N2[C@@H]1SC(C)(C)[C@@H]2C(=O)O [DICLOXACILLIN] | 0.42 mM | 7.2 mM |
| O=C(Cc1cccs1)N[C@@H]1C(=O)N2C(C(=O)[O-])=C(C[n+]3ccccc3)CS[C@H]12 [CEPHALORIDINE] | 8.5 mM | > 30 mM |
| NC(=O)c1cc[n+](CC2=C(C(=O)O)N3C(=O)[C@@H](NC(=O)[C@@H](c4ccccc4)S(=O)(=O)[O-])[C@H]3SC2)cc1 [CEFSULODIN] | > 30 mM | > 30 mM |
| CO[C@@]1(NC(=O)CSCC#N)C(=O)N2C(C(=O)O)=C(CSc3nnnn3C)CS[C@@H]21 [CEFMETAZOLE] | 4.3 mM | 28 mM |
| CC1=C(C(=O)O)N2C(=O)[C@@H](NC(=O)[C@H](N)c3ccccc3)[C@H]2SC1 [CEPHALEXIN ANHYDROUS] | 0.075 mM |  |
| C=N[C@@H](C(=O)N[C@@H]1C(=O)N2[C@@H]1SC(C)(C)[C@@H]2C(=O)O)c1ccccc1 [METAMPICILLIN] | 0.73 mM | 12.7 mM |
| CC(=O)OCC1=C(C(=O)O)N2C(=O)[C@@H](N)[C@H]2SC1 | 4.9 mM | > 10 mM |
| CC(C)(O/N=C(\C(=O)N[C@@H]1C(=O)N2C(C(=O)[O-])=C(C[n+]3ccccc3)CS[C@H]12)c1csc(N)n1)C(=O)O [CEFTAZIDIME] | > 10 mM | > 10 mM |
| Cc1onc(-c2ccccc2)c1C(=O)N[C@@H]1C(=O)N2[C@@H]1SC(C)(C)[C@@H]2C(=O)O [OXACILLIN] | 3.3 mM | 12 mM |
| CC1(C)S[C@@H]2[C@H](NC(=O)C3(N)CCCCC3)C(=O)N2[C@H]1C(=O)O [CYCLACILLIN] | 0.044 mM | 0.5 mM |
| CO/N=C(\C(=O)N[C@@H]1C(=O)N2C(C(=O)[O-])=C(C[n+]3cccc4c3CCC4)CS[C@H]12)c1csc(N)n1 [CEFPIROME] | 9.5 mM | > 30 mM |
| Cc1onc(-c2ccccc2Cl)c1C(=O)N[C@@H]1C(=O)N2[C@@H]1SC(C)(C)[C@@H]2C(=O)O [CLOXACILLIN] | 0.95 mM | 3 mM |
| CO/N=C(\C(=O)N[C@@H]1C(=O)N2C(C(=O)O)=C(COC(C)=O)CS[C@H]12)c1csc(N)n1 [CEFOTAXIME] | 20 mM | > 30 mM |
| Nc1nc(/C(=C/CC(=O)O)C(=O)N[C@@H]2C(=O)N3C(C(=O)O)=CCS[C@H]23)cs1 [CEFTIBUTEN] | 0.28 mM | 0.34 mM |

— ChEMBL document CHEMBL2074537, “Interaction of 31 beta-lactam antibiotics with the H+/peptide symporter PEPT2: analysis of affinity constants and comparison with PEPT1” (Eur J Pharm Biopharm, 2005)
